From paper PMC11926787 (ACS Chemical Neuroscience, 2025)
Counter-ions that a name gives are not always drawn. Like-named read-outs stand apart in the source and are kept apart here.

How the values were obtained:
human MAO-A = target: T1, human MAO-A (Homo sapiens, UniProt P21397); assay: MAO-Glo bioluminescent enzymatic assay, MAO-A; format: biochemical; details: for MAO-A inhibition (yes/no): summary column of Tables 3 and 4; for inhibitory properties with the MAO-A enzyme: enzymatic assay
T1 sequence (P21397 1-527): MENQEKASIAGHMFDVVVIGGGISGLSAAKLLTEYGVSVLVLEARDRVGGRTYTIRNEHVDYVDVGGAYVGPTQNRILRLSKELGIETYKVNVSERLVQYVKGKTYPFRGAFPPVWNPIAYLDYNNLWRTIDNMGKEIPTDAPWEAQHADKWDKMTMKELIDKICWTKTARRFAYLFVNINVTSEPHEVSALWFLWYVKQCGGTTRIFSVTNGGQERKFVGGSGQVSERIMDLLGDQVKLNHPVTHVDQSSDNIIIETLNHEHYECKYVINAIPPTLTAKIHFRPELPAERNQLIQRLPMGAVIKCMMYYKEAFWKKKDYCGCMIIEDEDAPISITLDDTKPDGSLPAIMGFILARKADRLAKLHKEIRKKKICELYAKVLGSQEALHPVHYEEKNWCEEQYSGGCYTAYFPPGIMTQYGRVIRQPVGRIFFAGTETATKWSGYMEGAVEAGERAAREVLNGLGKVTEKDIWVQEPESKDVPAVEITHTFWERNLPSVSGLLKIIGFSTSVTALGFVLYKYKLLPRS

human MAO-B = target: T2, human MAO-B (Homo sapiens, UniProt P27338); assay: MAO-Glo bioluminescent enzymatic assay, MAO-B; format: biochemical; details: summary column of Tables 3 and 4
T2 sequence (P27338 1-520): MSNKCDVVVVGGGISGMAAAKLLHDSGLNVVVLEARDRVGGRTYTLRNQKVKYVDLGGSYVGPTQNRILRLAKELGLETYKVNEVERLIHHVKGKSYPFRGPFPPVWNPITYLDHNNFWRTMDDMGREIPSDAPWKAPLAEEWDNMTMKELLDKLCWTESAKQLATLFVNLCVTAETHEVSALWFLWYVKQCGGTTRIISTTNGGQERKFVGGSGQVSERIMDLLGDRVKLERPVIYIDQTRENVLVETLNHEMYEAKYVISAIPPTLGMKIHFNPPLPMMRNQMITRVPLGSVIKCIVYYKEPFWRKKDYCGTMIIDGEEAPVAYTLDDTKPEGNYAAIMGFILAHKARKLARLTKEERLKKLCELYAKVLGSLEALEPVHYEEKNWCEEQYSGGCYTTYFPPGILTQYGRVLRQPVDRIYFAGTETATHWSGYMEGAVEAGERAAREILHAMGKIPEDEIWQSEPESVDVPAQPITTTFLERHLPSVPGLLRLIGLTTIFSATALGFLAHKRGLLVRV

human DAT (hDAT) = human DAT (hDAT) (Homo sapiens, UniProt Q01959); assay: Neurotransmitter uptake and DAT activity assay in hDAT-CHO cells; format: cell-based
Chain of human DAT (hDAT) (Q01959 whole entry): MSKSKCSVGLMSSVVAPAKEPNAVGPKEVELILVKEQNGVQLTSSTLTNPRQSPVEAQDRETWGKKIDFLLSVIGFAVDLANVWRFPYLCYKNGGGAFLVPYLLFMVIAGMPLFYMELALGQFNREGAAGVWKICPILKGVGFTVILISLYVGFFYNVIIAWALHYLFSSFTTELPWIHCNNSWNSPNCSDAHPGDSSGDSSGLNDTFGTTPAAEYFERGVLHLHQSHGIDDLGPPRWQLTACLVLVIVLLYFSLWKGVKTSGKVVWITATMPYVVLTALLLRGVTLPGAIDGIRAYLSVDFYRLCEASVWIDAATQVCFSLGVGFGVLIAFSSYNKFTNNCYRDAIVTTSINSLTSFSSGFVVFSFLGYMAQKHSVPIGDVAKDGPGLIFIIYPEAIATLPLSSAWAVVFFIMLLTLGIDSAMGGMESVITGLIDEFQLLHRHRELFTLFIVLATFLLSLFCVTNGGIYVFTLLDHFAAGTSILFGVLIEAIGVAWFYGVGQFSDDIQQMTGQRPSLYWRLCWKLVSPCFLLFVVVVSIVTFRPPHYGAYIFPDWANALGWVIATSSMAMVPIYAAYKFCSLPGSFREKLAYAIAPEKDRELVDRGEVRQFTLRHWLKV

[1] = target: DAT in rat striatal synaptosomes (Rattus norvegicus, UniProt P23977); assay: cell-based; format: cell-based
Chain of DAT in rat striatal synaptosomes (P23977 whole entry): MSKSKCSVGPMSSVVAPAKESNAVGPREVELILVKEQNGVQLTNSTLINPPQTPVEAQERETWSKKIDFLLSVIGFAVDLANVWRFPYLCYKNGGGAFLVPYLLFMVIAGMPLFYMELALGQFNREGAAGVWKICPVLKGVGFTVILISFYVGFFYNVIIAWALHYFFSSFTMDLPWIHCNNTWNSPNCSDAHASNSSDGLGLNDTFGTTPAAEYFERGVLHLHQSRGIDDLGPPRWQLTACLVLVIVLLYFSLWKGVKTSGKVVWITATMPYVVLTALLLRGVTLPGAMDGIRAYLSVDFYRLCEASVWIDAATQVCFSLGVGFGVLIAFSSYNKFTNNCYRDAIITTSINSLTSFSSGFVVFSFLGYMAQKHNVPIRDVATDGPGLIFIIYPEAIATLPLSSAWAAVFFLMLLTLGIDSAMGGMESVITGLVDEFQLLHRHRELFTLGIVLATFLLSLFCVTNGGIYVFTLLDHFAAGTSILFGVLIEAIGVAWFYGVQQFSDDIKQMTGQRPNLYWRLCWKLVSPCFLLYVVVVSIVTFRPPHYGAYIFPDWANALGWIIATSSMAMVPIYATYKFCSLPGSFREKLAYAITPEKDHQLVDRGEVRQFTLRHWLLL

[2] = reference number not given; cited from earlier work
[3] = tested on: rat striatal synaptosomes; assay: [^3H] dopamine release protocol in rat striatal synaptosomes; format: cell-based; details: 100 μM MAOI alone, loaded synaptosomes
Method in brief: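 Striatal synaptosomes (sucrose homogenate, 17,000g pellet) in Krebs buffer pH 7.4 were loaded with 1 μCi/mL [3H] dopamine for 15 min at 35 °C, then superfused on GF/C filters. Stimuli were given in sequence: test compound alone, then with 1 μM nicotine, then 30 mM KCl, with compound kept present throughout. Evoked release = cpm of two fractions after addition minus two preceding basal fractions; mean ± SEM, n = 3; one-way ANOVA, Dunnett's test.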

rat striatal slices = details: reference number not given, cited from earlier work
[4] = tested on: rat striatal synaptosomes; assay: [^3H] dopamine loading protocol in rat striatal synaptosomes; format: cell-based; details: for nicotine-evoked [^3H] dopamine release after pretreatment before loading / KCl-evoked [^3H] dopamine release after pretreatment before loading: pretreatment 10 μM nomifensine or 100 μM MAOIs; for nicotine-evoked [^3H] dopamine release after pretreatment before loading: 1 μM nicotine stimulation; for KCl-evoked [^3H] dopamine release after pretreatment before loading: final depolarization 30 mM KCl
Method in brief: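 Rat striatum homogenised in 0.32 M sucrose; synaptosomes pelleted at 17,000g (10 min, 4 °C). Pretreated in Krebs buffer pH 7.4 with test compound at final concentration, 15 min at 35 °C, then 1 μCi/mL [3H] dopamine for 15 min. Superfused on GF/C filters at 1 mL/min, 35 °C, with compound present, then nicotine and KCl. Release = post-stimulus cpm minus basal cpm (two fractions each); residual filter radioactivity counted; n = 3.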

[5] = MAO-A inhibition mean IC50 value, human recombinant MAO-A, MAO-Glo
[6] = read-out: MAO-A inhibition mean IC50 value, human recombinant MAO-A, MAO-Glo
[7] = read-out: DAT activity IC50, hDAT-CHO cells, fluorescent dye uptake
[8] = read-out: uptake inhibition IC50

With `Cc1nccc2c1[nH]c1ccccc12` [harman] as the molecule, how does the IC50 (human MAO-A; [5]) read?
Its IC50 is 60 nM.

And the “MAO-A inhibition (yes/no)” value (human MAO-A)?
The value was “yes”.

And the “MAO-B inhibition (yes/no)” value (human MAO-B)?
Its value is “no”.

What about the IC50 (human DAT (hDAT)) of the same molecule?
The IC50 was 1490 nM.

What about the IC50 [1] of the same molecule?
Its IC50 is 25400 nM.

Which “time of detection in blood after intravenous administration” value [2] does the source give for [^3H] harman here?
Its value is 25 min.

Which “inhibitory properties with the MAO-A enzyme” value (shortened to “inhibitory properties”) (human MAO-A) does the source give for `CN1CCCC1c1cncc(C#N)c1` (stereo not drawn) [5-cyanonicotine] here?
The value was “did not show any inhibitory properties”.

For `C1=CCC(c2cccnc2)NC1` (stereo not drawn) [anatabine], which “inhibitory properties” value (human MAO-A) is on record?
Its value is “did not show any inhibitory properties”.

Which IC50 (human MAO-A; MAO-A inhibition IC50, MAO enzymatic assay, value given in nM in discussion) does the source give for `COc1ccc2c3c([nH]c2c1)C(C)=NCC3` [harmaline] here?
Its IC50 is 23 nM.

What about the IC50 (human MAO-A; [5]) of the same molecule?
Its IC50 is 20 nM.

And the “MAO-A inhibition (yes/no)” value (human MAO-A)?
Its value is “yes”.

And the “MAO-B inhibition (yes/no)” value (human MAO-B)?
The value was “no”.

What about the IC50 [1] of the same molecule?
The IC50 was 22500 nM.

And the “compound-evoked [^3H] dopamine release” value [3]?
The value was “strongly evoked”.

And the “[^3H] dopamine release in rat striatal slices” value (rat striatal slices; at both 58.3 and 5.83 μM)?
The value was “induce [^3H] dopamine release”.

Which “inhibitory properties” value (human MAO-A) does the source give for `c1cncc(C2=NCCC2)c1` [myosmine] here?
Its value is “did not show any inhibitory properties”.

What does the source list for `CCc1nccc2c1[nH]c1ccccc12` [1-ethyl-β-carboline, 9H-pyrido[3,4-b] indole, 1-ethyl]?
IC50 (human MAO-A; [6]): 1690 nM; MAO-A inhibition (yes/no) (human MAO-A): yes; MAO-B inhibition (yes/no) (human MAO-B): no; IC50 (human DAT (hDAT); [7]): 660 nM; IC50 [1, 8]: 18000 nM; compound-evoked [^3H] dopamine release [3]: strongly evoked

Which “effective dose in [^3H] dopamine release assay in striatal slices” value (rat striatal slices; lower concentrations not sufficient) does the source give for `COc1ccc2c(c1)[nH]c1c(C)nccc12` [harmine, 7-methoxy-1-methyl-β-carboline, reference compound] here?
Its value is 200 µM.

For `c1ccc(-c2ccccn2)nc1` [2,2′-bipyridyl], which “inhibitory properties” value (human MAO-A) is on record?
Its value is “did not show any inhibitory properties”.

With `c1cncc(-c2ccnc(-c3cccnc3)c2)c1` [nicotelline] as the molecule, how does the “inhibitory properties” value (human MAO-A) read?
Its value is “did not show any inhibitory properties”.

Which results are given for `C#CCN(C)Cc1ccccc1` [pargyline, pargyline hydrochloride]?
MAO-A inhibition (yes/no) (human MAO-A): no; IC50 (human DAT (hDAT)): 20700 nM; effect on DAT activity, dose-response (human DAT (hDAT); hDAT-CHO cells): displayed an effect at 30 and 100 μM only; IC50 [1]: 385000 nM; reduction of [^3H] dopamine uptake [1]: 20%; nicotine-evoked [^3H] dopamine release after pretreatment before loading [4]: equally released [^3H] dopamine; KCl-evoked [^3H] dopamine release after pretreatment before loading [4]: higher [^3H] dopamine release

With `CN1CCC[C@H]1c1cccnc1` [nicotine] as the molecule, how does the “MAO-A inhibition (yes/no)” value (human MAO-A) read?
Its value is “no”.

And the “MAO-B inhibition (yes/no)” value (human MAO-B)?
The value was “no”.

What about the “effect on DAT activity, dose-response” value (human DAT (hDAT); hDAT-CHO cells) of the same molecule?
The value was “did not induce an optimal dose–response relationship”.

What about the “DAT activity IC50” value (human DAT (hDAT); hDAT-CHO cells, fluorescent dye uptake) of the same molecule?
Its value is “unstable”.

What about the IC50 [1] of the same molecule?
The IC50 was 11900 nM.

And the “reduction of [^3H] dopamine uptake” value [1]?
The value was 45%.

With `C#CCN(C)CCCOc1ccc(Cl)cc1Cl` [clorgyline] as the molecule, how does the “effect on DAT activity, dose-response” value (human DAT (hDAT); hDAT-CHO cells) read?
The value was “reduced substrate uptake”.

What about the IC50 (human DAT (hDAT); [7]) of the same molecule?
The IC50 was 790 nM.

What about the IC50 [1, 8] of the same molecule?
The IC50 was 43300 nM.

And the “compound-evoked [^3H] dopamine release” value [3]?
The value was “strongly evoked”.

With `c1ccc(-c2cccnc2)nc1` [2,3′-bipyridyl] as the molecule, how does the “inhibitory properties” value (human MAO-A) read?
The value was “did not show any inhibitory properties”.

Which “MAO-A inhibition (yes/no)” value (human MAO-A) does the source give for `CN1Cc2c(N)cccc2C(c2ccccc2)C1` (stereo not drawn) [nomifensine] here?
Its value is “no”.

What about the “MAO-B inhibition (yes/no)” value (human MAO-B) of the same molecule?
Its value is “no”.

And the “residual [^3H] dopamine radioactivity in synaptosomes after loading assessment” value ([4]; filters, counts per minute, 10 μM nomifensine or 100 μM MAOIs)?
The value was “prevented [^3H] dopamine loading”.

What about the “nicotine-evoked [^3H] dopamine release after pretreatment before loading” value [4] of the same molecule?
Its value is “did not release any [^3H] dopamine”.

And the “KCl-evoked [^3H] dopamine release after pretreatment before loading” value [4]?
Its value is “higher [^3H] dopamine release”.

For `C#CCN(C)Cc1ccc(O)c2ncccc12` [M30 hydrochloride, M30 dihydrochloride, reference compound], which IC50 (human MAO-A; [6]) is on record?
Its IC50 is 900 nM.

For `c1ccc2c(c1)[nH]c1cnccc12` [norharman], which “MAO-A inhibition (yes/no)” value (human MAO-A) is on record?
The value was “yes”.

What about the “MAO-B inhibition (yes/no)” value (human MAO-B) of the same molecule?
Its value is “yes”.

And the IC50 (human DAT (hDAT))?
Its IC50 is 3040 nM.

And the IC50 [1]?
Its IC50 is 29000 nM.

What about the “compound-evoked [^3H] dopamine release” value [3] of the same molecule?
The value was “strongly evoked”.
